Assay outcomes from PubChem.
PLC-gamma1 inh: PLC-gamma1 enzyme inhibitors, primary screen, biochemical, fluorescence, purified enzyme. inhibition, % at 12.2 µM. fluorogenic substrate. 370,000 compounds, 0.84% hits; in the data active means inhibition above about 9.5%
VIM-2 inhibitor: VIM-2 metallo-beta-lactamase inhibitors, primary screen, biochemical, epi-absorbance readout, Pseudomonas aeruginosa enzyme. purified VIM-2, nitrocefin hydrolysis, epi-absorbance fluorescence. inhibition, % at 5.6 µM. 290,000 compounds, 0.89% hits. AID 1527, 2009;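 active means inhibition above the mean of all tested compounds plus 3 SD, cutoff set per screening run, cut at about 7.5% in these data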;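 further: red hydrolysis product quenches plate fluorescence so inhibitors raise well fluorescence; 0% = enzyme with DMSO and 100% = DMSO without enzyme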
PLC-beta3 inh: human PLC-beta3 inhibitors, primary screen, biochemical, fluorescence | Purified PLC-beta3, fluorogenic substrate | 1-phosphatidylinositol 4,5-bisphosphate phosphodiesterase beta-3 (Homo sapiens), Q01970 | 370,000 compounds, 0.18% hits | inhibition, % at 12.2 µM | AID 720704, 2013; in the data active means inhibition above about 11%;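 further: 0% = median of compound wells on plate and 100% = full blocker control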
PvdQ acylase: P. aeruginosa PvdQ acylase inhibitors, primary screen, biochemical, fluorescence, plate reader and imaging, single point | 340,000 compounds, 0.063% hits | inhibition, % at 10 µM | PvdQ acylase [Pseudomonas aeruginosa LESB58] | purified PvdQ acylase; in the data active means inhibition above about 30%, passing the limit was not always enough;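 further: 0% = vehicle neutral wells and 100% = reference inhibitor wells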
IMP-1 inh: IMP-1 metallo-beta-lactamase inhibitors, primary screen, biochemical, epi-absorbance readout, Pseudomonas aeruginosa enzyme; AID 1556, 2009; 290,000 compounds, 0.45% hits; inhibition, % at 5.6 µM; purified IMP-1, nitrocefin hydrolysis, epi-absorbance fluorescence; metallo-beta-lactamase IMP-1 (Pseudomonas aeruginosa);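 active means inhibition above the mean plus 3 SD of all compounds in the same screening run, cut at about 4.5% in these data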;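 further: 0% = IMP-1 with DMSO and 100% = DMSO wells lacking enzyme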
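Assay system: purified recombinant IMP-1 beta-lactamase. Input: IMP-1 0.2 nM before substrate addition. Buffer or medium: Zinc- and detergent-supplemented HEPES buffer, pH 7.1. Schedule: 25 °C, 15 min preincubation, 25 min reaction. Signal: Epi-absorbance fluorescence, 480 nm excitation, 530 nm emission. Evaluation: percent inhibition from optical density relative to buffer-blank wells.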
An asterisk follows results filed as active; i = inactive; x = no result shown; ! = not confirmed by another sample. An excerpt weighted towards active compounds, which were near 2% of everything screened.

SMILES	PLC-gamma1 inh	VIM-2 inhibitor	PLC-beta3 inh	PvdQ acylase	IMP-1 inh
O=[N+]([O-])c1ccccc1N/N=C1\CC2CC=CC12 (centres undefined)	6	-2	-4	58*	-3
Fc1ccc(-c2nnn(Cc3ccc(F)cc3Cl)n2)cc1	4	-3	-4	-5	-4
Cc1ccccc1NC(=O)CSc1nc(N)c(C#N)c(-c2cccs2)c1C#N	-20	-4	-32	-1	12*
Cc1cccc(C(=O)NNC(=O)C2CC2)c1	-1	8.7*	-7	-1	-2
CCc1ccc2c(CC(=O)Nc3nnc(C4CC4)s3)coc2c1	-15	-3	-18	-12	61*
COc1cc2[nH]c(=O)n(CCC(=O)N3CCC(N4CCCCC4)CC3)c(=O)c2cc1OC	0	7.8*	-1	-12	-2
CN1c2ccccc2C(O)=C(C(=O)Nc2ccccc2)S1(=O)=O	-37	-3	1	6	-1
CSc1ccc2nnc(-c3cccc(F)c3)n2n1	-14	10.0*	-21	0	0
COC(=O)[C@]1(CNC(=O)c2cc(F)ccc2F)CC(=O)N(C)[C@@H]1c1ccccc1	1	x	4	x	x
C[C@H]1[C@@H](NC(=O)C#Cc2ccccc2)CC[C@@]23CCCN2C(=O)CCC[C@@H]13	4	x	4	x	x
COc1cccc(CN(C(=O)Cc2c[nH]c3ccccc23)C(C(=O)NC2CCCCC2)c2ccc(C)o2)c1 (centres undefined)	-2	-2	-2	10	22*
COc1cc(-c2nnc(SCC(=O)NN=Cc3c[nH]c4ccccc34)n2-c2ccccc2)cc(OC)c1OC	0	x	2	x	x
Cc1cccc(C(=O)NNC(=O)c2cccc(C)c2)c1	0	-1	0	3	0
Cc1ccc(NC(=O)C2=C(C(=O)O)CCCC2)cc1F	0	1	-3	-8	7.9*
CC(=O)c1ccc(N2CCN(S(=O)(=O)c3ccc4ccccc4c3)CC2)cc1	-3	x	-9	-9	x
CCCCOCCCNC(=O)C[C@H]1C[C@@]2(C(=O)OC)C(=C[C@H](C(C)(C)C)O[C@@H]2C)N(Cc2ccc(Cl)cc2Cl)C1=O	2	x	5	x	x
N#Cc1cc(-c2ccccc2)cnc1Cl	3	-1	5	37*	-2
C=CCNc1nc(NC(C)(C)CO)nc(OCC)n1	2	-5	1	-9	28*
Cc1c(O)c(CN2CCCC2)cc2c1oc(=O)c1ccccc12	-70	9.0*	-84	-11	0
CC(C)(c1ccccc1)c1ccc(OCCCN2CCNCC2)cc1	-1	2	3	-10	-2
O=S1(=O)c2c(cccc2N2CC[C@H](O)C2)O[C@H]2CCN1C2	-3	x	-2	x	x
Cc1nc(N2CCN(C(=O)c3ccco3)CC2)c2c3c(sc2n1)CCCC3	-1	2	-3	-3	0
O=C(COC(=O)c1ccc(Sc2ncn[nH]2)c([N+](=O)[O-])c1)Nc1cccc(Cl)c1F	0	x	1	x	x
OC(CSc1c(Cl)cccc1Cl)CN1CCN(c2ccc(F)cc2)CC1 (centres undefined)	15*	-4	8	7	-3
O=C(c1cnc2n(c1=O)CCS2)N1CCN(C(c2ccccc2)c2ccc(Cl)cc2)CC1 (centres undefined)	x	1	x	-20	5.9*
SMILES	PLC-gamma1 inh	VIM-2 inhibitor	PLC-beta3 inh	PvdQ acylase	IMP-1 inh
CCN(CC)S(=O)(=O)c1ccc(NS(=O)(=O)c2ccc(F)cc2)cc1	1	-3	-4	-8	-6
Cc1ccccc1CNC(=O)C1C2C=CC3(CN(Cc4ccccc4)C(=O)C13)O2 (centres undefined)	-1	x	-2	x	x
CC[C@@H](CCCCCCCn1ccc2ccccc21)CCC(=O)N(c1ccccc1)c1ccccc1	2	x	1	x	x
CC(=O)N1CCN(C(=O)CCn2nnc3ccccc32)CC1	0	x	-8	x	x
Cc1ccc(NC(=O)C2CC3CCC2C3)c(C)c1 (centres undefined)	2	x	0	x	x
CCCCC(NC(=O)Cc1c(C)c2cc3c(-c4ccccc4)coc3c(C)c2oc1=O)C(=O)O (centres undefined)	-62	8.5*	-95	-15	-4
O=C1c2ccccc2C(=O)c2c(O)c(O)cc(O)c21	0	x	-4	14	x
OC(c1ccccc1)(c1ccccc1)C1CCN(CCCOc2ccc(F)cc2)CC1	11*!	x	4	x	x
O=C(Nc1cccnc1)/C(N=Nc1cccnc1)=C(\O)c1ccccc1	3	10*	2	-8	-4
O=C(Nc1ccc(Cl)cc1)N1CC=CCC1	3	-2	0	-17	8.1*
Cc1cc2oc(=O)c(CC(=O)O)c(C)c2c2occ(C(C)(C)C)c12	-17	11*	-28	-13	4
COc1cc(/C=C2\SC(=S)N(C(C(=O)O)c3ccccc3)C2=O)ccc1O (centres undefined)	-58	7	-75	1	-5
Cc1cc2oc(=O)c(CC(=O)NCCCN(C)C)c(C)c2c2occ(C(C)(C)C)c12	x	8.9*	x	x	1
CCOC(=O)CCCNC(=O)OC1CC2CC1[C@H]1CCCCN1[C@H]2Cc1ccccc1 (some centres undefined)	4	x	-2	x	x
O=C(C=Cc1ccco1)c1cc(Cl)ccc1O	-28	x	-36	45*	x
COC(=O)[C@@]12CCCCC3=C1N(CCC3)C(=O)[C@H]2CC(=O)NCc1ccc(OC)c(OC)c1	3	x	3	x	x
Cc1cc(C(=O)O)ccc1-c1ccc(/C=C2\SC(=O)N(CC(=O)Nc3ccc4c(c3)OCO4)C2=O)o1	-12	0	-22	-18	8.0*
COc1ccc(OC)c(C2Nc3c(Cl)ccc(C(=O)O)c3C3C=CCC32)c1 (centres undefined)	-8	-1	-11	-1	11*
CC(=NNC(=O)CSc1nnc(-c2ccc(C(C)(C)C)cc2)n1-c1ccccc1)c1cccc2ccccc12	0	x	-1	x	x
O=C(O)CCN1C(=O)/C(=C/c2ccc(-c3nc4ccccc4s3)o2)SC1=S	2	0	-21	10	0
CC(=O)Oc1cc2oc(=O)c3c(c2cc1Cl)CCC3	i	9.7*	i	-9	-5
Cc1noc(C)c1S(=O)(=O)N(C)C[C@@H]1OCc2cn(nn2)CCCC(=O)N([C@@H](C)CO)C[C@H]1C	12*	x	9	x	x
COc1ccc(S(=O)(=O)/N=C2\C=C(Nc3ccc(O)cc3)C(=O)c3ccccc32)cc1	18*	-3	4	0	-6
CCOC(=O)N1CCN(C(=O)C[C@H]2C[C@@]3(C(=O)OC)C(=C[C@H](C(C)C)O[C@@H]3C3CC3)N(Cc3cccc4ccccc34)C2=O)CC1	2	x	-2	x	x
Oc1ccc(/C=N/N(Cc2ccccc2)c2ccccc2)c(O)c1O	0	1	-9	-15	5.1*
O=C(Nc1ccc(Cl)c(Cl)c1)C1CCCN1S(=O)(=O)c1cccc2cccnc12 (centres undefined)	4	x	0	x	x
